A selection: hits, their analogues and other compounds. The true share with any hit is near 2.4%.
NPY Y2 blocker – NPY-Y2 (human) receptor antagonism; NPY-Y2 expressing cells, antagonist mode; inhibition, % at 2.7 µM; 140,000 compounds, 0.99% hits; in the data active means inhibition above about 17%;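 further: 0% = vehicle with agonist challenge and 100% = reference antagonist with challenge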
Target sequence (P49146 whole entry, looked up): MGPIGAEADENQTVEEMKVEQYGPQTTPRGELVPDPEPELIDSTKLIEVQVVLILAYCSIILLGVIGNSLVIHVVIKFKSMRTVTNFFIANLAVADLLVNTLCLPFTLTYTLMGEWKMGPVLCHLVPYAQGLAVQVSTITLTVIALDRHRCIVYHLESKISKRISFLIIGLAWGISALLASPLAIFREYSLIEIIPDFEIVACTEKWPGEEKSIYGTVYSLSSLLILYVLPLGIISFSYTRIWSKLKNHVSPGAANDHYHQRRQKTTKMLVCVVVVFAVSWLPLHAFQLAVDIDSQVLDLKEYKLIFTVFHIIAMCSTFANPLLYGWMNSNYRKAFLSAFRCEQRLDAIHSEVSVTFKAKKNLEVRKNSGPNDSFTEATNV
S1P4 antag – antagonists of human S1P4 receptor; O95977; S1P4-expressing cells, antagonist mode, reporter read-out; inhibition, % at 4.98 µM; 220,000 compounds, 0.26% hits; in the data active means inhibition above about 29%;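 further: 0% = wells stimulated with agonist and 100% = vehicle wells without agonist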
S1P4 ag – agonists of human S1P4 receptor; O95977; S1P4-expressing cell line, agonist reporter assay; activation, % at 4.98 µM; 220,000 compounds, 0.35% hits; in the data active means activation above about 11%;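 further: 0% = DMSO vehicle and 100% = reference agonist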
NPY Y1 blocker – blocks the human neuropeptide Y Y1 receptor | inhibition, % at 3.6 µM | P25929 | AID 1040 | HEK293-CNG Y1 cells, membrane potential fluorescence; NPY at EC95, then isoproterenol | 200,000 compounds, 1% hits;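 active means inhibition above the campaign mean inhibition of all tested compounds plus 3 SD, cut at about 20% in these data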;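 further: 0% = DMSO wells given NPY plus isoproterenol and 100% = isoproterenol alone without NPY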
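Material: HEK293 Y1/CNG channel cell line | Also added: NPY (25 nM), isoproterenol (1 µM), Ro 20-1724 (25 µM) | Compound: One concentration, 3.6 µM, in 0.4% DMSO | Schedule: 3 h dye uptake, 1 h room-temperature compound, 45 min post-isoproterenol | Signal: Membrane-potential fluorescent dye readout | Read-out: % inhibition of NPY effect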
NPY1 pot ag – human NPY-Y1 potentiation or agonism, primary screen; P25929; NPY-Y1 expressing cells, potentiator/agonist activation; activation, % at 3.6 µM; 220,000 compounds, 0.37% hits; in the data active means activation above about 33%, passing the limit was not always enough;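 further: cells stimulated with NPY at EC10 then isoproterenol at EC100; 0% = low agonist plus stimulus and 100% = saturating agonist plus stimulus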
NPY-Y2 PAM-ag – potentiators or agonists of human neuropeptide Y receptor Y2. AID 1359. cells expressing NPY-Y2, potentiator/agonist read-out. activation, % at 3.6 µM. 220,000 compounds, 0.45% hits. P49146; in the data active means activation above about 27%;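 further: cells stimulated with NPY near EC25 plus isoproterenol at EC100; 0% = vehicle plus submaximal agonist and 100% = vehicle plus saturating agonist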
S1P4 ag conf – human S1P4 agonism, confirmation; S1P4 agonist cell-based reporter assay; shares compounds with S1P4 ag; 740 compounds, 7% hits; activation, % at 4.98 µM; AID 1523; in the data active means activation above about 12%;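 further: 0% = vehicle and 100% = full reference agonist response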
S1P1 ag – human S1P1 agonism as S1P4 agonist counter-screen | shares compounds with S1P4 ag | S1P1 agonist cell-based assay, activation | activation, % at 4.98 µM | 740 compounds, 4% hits | AID 1563; in the data active means activation above about 21%;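 further: 0% = vehicle wells and 100% = reference agonist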
Active calls of the source: *.

Results for N#C/C(=N\Nc1cccc([N+](=O)[O-])c1)C(=O)c1ccc(Br)cc1 ?
S1P4 antag: 23; S1P4 ag: -1; NPY Y1 blocker: 5; NPY1 pot ag: -3; NPY-Y2 PAM-ag: 12

Results for Brc1ccc(-c2ccc(/C=N/Nc3nc4ccccc4[nH]3)o2)cc1 ?
NPY Y2 blocker: 3; S1P4 antag: 13; S1P4 ag: 12*; NPY Y1 blocker: 8; NPY1 pot ag: 8; NPY-Y2 PAM-ag: 21; S1P4 ag conf: 8; S1P1 ag: 24*

Results for CCc1ccc2c(c1)/C(=N/OC)C(=O)N2 ?
NPY Y2 blocker: 1; S1P4 antag: -5; S1P4 ag: 60*; NPY Y1 blocker: 12; NPY1 pot ag: -7; NPY-Y2 PAM-ag: 2; S1P4 ag conf: -2; S1P1 ag: 16

What do the screens show for `CCOC(=O)N1CCN(CC(O)COC(CC)c2ccccc2)CC1` (configuration not stated)?
NPY Y2 blocker: -2; S1P4 antag: 3; S1P4 ag: 1; NPY Y1 blocker: -4; NPY1 pot ag: 2; NPY-Y2 PAM-ag: 7

Results for COCCSc1ccccc1C(=O)N1CCN(Cc2ccccc2)CC1 ?
S1P4 antag: -10; S1P4 ag: 13*; NPY Y1 blocker: 0; NPY1 pot ag: 0; NPY-Y2 PAM-ag: 3; S1P4 ag conf: -2; S1P1 ag: -7

How did COc1ccc(CNC(=S)NC2CCCC2)cc1 do in these assays?
NPY Y2 blocker: 1; S1P4 antag: -3; S1P4 ag: 11*; NPY Y1 blocker: -1; NPY1 pot ag: 4; NPY-Y2 PAM-ag: -7; S1P4 ag conf: -2; S1P1 ag: -9

Results for COc1ccc(-c2nnc(SCc3nnc(-c4cccs4)o3)n2CC2CCCO2)cc1 (configuration not stated) ?
NPY Y2 blocker: 3; S1P4 antag: -11; S1P4 ag: 57*; NPY Y1 blocker: -6; NPY1 pot ag: 2; NPY-Y2 PAM-ag: 1; S1P4 ag conf: -1; S1P1 ag: 5

How did CCCN(CCC)C(=O)CC(c1ccccc1)c1cc(C)ccc1O (configuration not stated) do in these assays?
NPY Y2 blocker: 5; S1P4 antag: -8; S1P4 ag: 51*; NPY Y1 blocker: 5; NPY1 pot ag: 10; NPY-Y2 PAM-ag: -10; S1P4 ag conf: -2; S1P1 ag: 2

What do the screens show for `CN(C)NC1=CC(=[N+]2CCCC2)CC(C)(C)C1`?
S1P4 antag: -18; S1P4 ag: 1; NPY Y1 blocker: 0; NPY1 pot ag: 15; NPY-Y2 PAM-ag: -1

Results for CN1C(=O)OC2(C)CCc3ccccc3C12C (configuration not stated) ?
NPY Y2 blocker: -3; S1P4 antag: -16; S1P4 ag: 22*; NPY Y1 blocker: 1; NPY1 pot ag: -9; NPY-Y2 PAM-ag: 10; S1P4 ag conf: -1; S1P1 ag: -2

Results for Cc1cc(OC(=O)CNC(=O)OC(C)(C)C)c2c(C)cc(=O)oc2c1 ?
NPY Y2 blocker: 7; S1P4 antag: -14; S1P4 ag: 48*; NPY Y1 blocker: 5; NPY1 pot ag: -3; NPY-Y2 PAM-ag: 4; S1P4 ag conf: -2; S1P1 ag: -7

Results for COc1ccc(C)cc1NC(=O)C(c1ccccc1)N1CCNC(=O)C1 (configuration not stated) ?
S1P4 antag: -14; S1P4 ag: 2; NPY Y1 blocker: 1; NPY1 pot ag: 8; NPY-Y2 PAM-ag: 3

Results for CCOC(=O)C1CCN(c2cc(C)nc3cc(-c4cccc(F)c4)nn23)CC1 ?
NPY Y2 blocker: 0; S1P4 antag: 4; S1P4 ag: 13*; NPY Y1 blocker: 4; NPY1 pot ag: -11; NPY-Y2 PAM-ag: 7; S1P4 ag conf: -1; S1P1 ag: 3

Results for COc1ccc(NC(=S)N2CCN(c3ccccn3)CC2)cc1OC ?
NPY Y2 blocker: 0; S1P4 antag: -23; S1P4 ag: 28*; NPY Y1 blocker: 8; NPY1 pot ag: -2; NPY-Y2 PAM-ag: -2; S1P4 ag conf: -2; S1P1 ag: -7

What do the screens show for `COc1ccc(CNC(=O)C2CC(c3cccc([N+](=O)[O-])c3)=NO2)cc1` (configuration not stated)?
NPY Y2 blocker: 11; S1P4 antag: -16; S1P4 ag: 2; NPY Y1 blocker: 11; NPY1 pot ag: -28; NPY-Y2 PAM-ag: -16

How did CC(=O)NCCCc1nc2ccccc2n1Cc1c(F)cccc1Cl do in these assays?
S1P4 antag: -10; S1P4 ag: 52*; NPY1 pot ag: 10; NPY-Y2 PAM-ag: 11; S1P4 ag conf: -2; S1P1 ag: -6

What do the screens show for `O=C(COC(=O)c1ccccn1)Nc1nc(-c2cccc([N+](=O)[O-])c2)cs1`?
S1P4 antag: 16; S1P4 ag: -1; NPY1 pot ag: -2; NPY-Y2 PAM-ag: -6

How did Cc1cc(N2CCCC(C(=O)Nc3ccc4c(c3)CCC4)C2)n2ncnc2n1 (configuration not stated) do in these assays?
NPY Y2 blocker: 2; S1P4 antag: 12; S1P4 ag: 17*; NPY Y1 blocker: 2; NPY1 pot ag: 20; NPY-Y2 PAM-ag: 10; S1P4 ag conf: -2; S1P1 ag: -5

What do the screens show for `CCOc1ccc(NCC(=O)N/N=C/C=C/c2ccccc2)cc1`?
NPY Y2 blocker: 2; S1P4 antag: -10; S1P4 ag: -2; NPY Y1 blocker: 3; NPY1 pot ag: -26; NPY-Y2 PAM-ag: -7

How did Cn1cnc2cc(NC(=O)c3ccco3)ccc21 do in these assays?
NPY Y2 blocker: -2; S1P4 antag: 6; S1P4 ag: 61*; NPY Y1 blocker: 5; NPY1 pot ag: -2; NPY-Y2 PAM-ag: 10; S1P4 ag conf: -2; S1P1 ag: -9

How did CCC(C)NC(=O)C(Sc1ccccc1)c1ccccc1 (configuration not stated) do in these assays?
S1P4 antag: -2; S1P4 ag: 0; NPY Y1 blocker: 10; NPY1 pot ag: -7; NPY-Y2 PAM-ag: -7

How did CCOc1cc(S(=O)(=O)NCCc2ccc(OC)c(OC)c2)c(OCC)cc1-n1cnnn1 do in these assays?
NPY Y2 blocker: 3; S1P4 antag: -12; S1P4 ag: 73*; NPY Y1 blocker: 0; NPY1 pot ag: -16; NPY-Y2 PAM-ag: -6; S1P4 ag conf: -2; S1P1 ag: 0

How did CCn1c(=O)c(-c2nc3ccccc3[nH]2)c(O)c2ccccc21 do in these assays?
S1P4 antag: -3; S1P4 ag: 35*; NPY Y1 blocker: 2; NPY1 pot ag: -14; NPY-Y2 PAM-ag: -9; S1P4 ag conf: -3; S1P1 ag: 0

Screening data as filed in PubChem.
